Data: ChEMBL document CHEMBL1949545, “Synthesis and evaluation of malonate-based inhibitors of phosphosugar-metabolizing enzymes: class II fructose-1,6-bis-phosphate aldolases, type I phosphomannose isomerase, and phosphoglucose isomerase” (Bioorg Med Chem, 2012)
pIC50, pKi: −log10 of the molar value. Active and inactive are the calls of the source. The calls are words filed in the database; no cut-off is given here.

Key:
[1] = Inhibition of Yersinia pestis FBA-2
[2] = Inhibition of Candida albicans FBA-2
[3] = Inhibition of Helicobacter pylori FBA-2
[4] = Inhibition of Mycobacterium tuberculosis FBA-2
[5] = target: T1, Fructose-bisphosphate aldolase A (Oryctolagus cuniculus, UniProt P00883); assay: Inhibition of rabbit muscle FBA-1
T1 sequence (P00883 whole entry): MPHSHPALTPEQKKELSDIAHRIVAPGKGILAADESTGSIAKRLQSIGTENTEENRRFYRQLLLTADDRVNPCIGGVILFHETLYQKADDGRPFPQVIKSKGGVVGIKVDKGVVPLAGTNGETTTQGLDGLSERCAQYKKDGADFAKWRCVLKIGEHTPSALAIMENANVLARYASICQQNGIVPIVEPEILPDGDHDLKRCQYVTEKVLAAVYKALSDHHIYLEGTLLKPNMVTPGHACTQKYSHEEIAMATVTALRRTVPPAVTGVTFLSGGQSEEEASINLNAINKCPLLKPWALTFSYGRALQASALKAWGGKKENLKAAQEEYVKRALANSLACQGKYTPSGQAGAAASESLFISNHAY

[6] = Inhibition of Escherichia coli PMI
[7] = Inhibition of yeast PGI; set-up: species or system Saccharomyces cerevisiae
[8] = test system: Yersinia pestis; assay: Antimicrobial activity against Yersinia pestis at 1 mM; assay type: functional, organism-based
[9] = test system: Mycobacterium tuberculosis; assay: Antimicrobial activity against Mycobacterium tuberculosis at 1 mM; assay type: functional, organism-based
[10] = test system: Candida albicans; assay: Antimicrobial activity against Candida albicans at 1 mM; assay type: functional, organism-based
In short: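 Growth inhibition was tested in cultivated microbial cultures at concentrations up to 1 mM.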

Row | SMILES | pKi [1] | pKi [2] | pKi [3] | pKi [4] | pKi [5] | pKi [6] | pKi [7] | pIC50 [7] | Activity [8] | Activity [9] | Activity [10] | pIC50 [6]
1 | O=C(CO)N(O)CCCCOP(=O)(O)O | 7.10 | 6.12 | 5.92 | 6.76 | < 3.00 |  |  |  |  |  |  | 
2 | O=C(NO)[C@@H](O)[C@H](O)[C@H](O)COP(=O)(O)O |  |  |  |  |  | 7.10 | 6.64 |  |  |  |  | 
3 | NO.O=C(O)C(C[C@@H](O)[C@@H](O)[C@H](O)C(=O)NO)C(=O)O |  |  |  |  |  | 3.79 |  | 2.64 |  |  |  | 
4 | O=C(COP(=O)(O)O)N(O)CCCCOP(=O)(O)O |  |  |  |  |  |  |  |  | inactive | inactive | inactive | 
5 | O=C(O)C(CCCCN(O)C(=O)COP(=O)(O)O)C(=O)O | 8.10 | 7.30 | 7.40 | 8.40 | 3.59 |  |  |  | inactive | inactive | inactive | 
6 | O=C(O)C(CC(=O)N(O)CCCCOP(=O)(O)O)C(=O)O | 2.82 | 2.64 | 3.60 | 3.30 | 3.30 |  |  |  | inactive | inactive | inactive | 
7 | O=C(NO)[C@@H](O)[C@H](O)[C@H](O)CO |  |  |  |  |  |  |  | 2.26 |  |  |  | 2.00
